Source: PubChem (Broad Institute)
This is a sample that favours compounds with a hit; in the whole collection about 3.1% have one here.
Env fusion inh: blocks HIV Env-driven cell-cell fusion | 360,000 compounds, 1.1% hits | HeLa-JRFL Env/CEM21 cell fusion, luciferase | inhibition, % at 12.3 µM;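 active means mean replicate inhibition score of at least 50 and every replicate individually at or above 50; inconclusive means only one of the two criteria met; inactive means mean below 50 and not all replicates reaching 50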;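 further: 0% = plate neutral controls and 100% = maraviroc near 300 nM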
FN deposition inh: fibronectin deposition inhibition; inhibition, % at 12.6 µM; AH1F fibroblasts, Alexa488-fibronectin deposition fluorescence, overnight; 350,000 compounds, 0.086% hits;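 active means mean inhibition across replicates of 30% or more, regardless of how many single replicates reach that level; inconclusive means mean under 30% yet at least half of replicates reach 30%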;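 further: positive control wells lacked labelled fibronectin entirely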
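Assay system: AH1F fibroblasts / Quantity: 10000 cells per well / Medium: DMEM plus 2% serum, read in PBS / Reagent: labelled fibronectin 24 nM / Dosing: single dose, pinned / Times: 1 h cell attachment, overnight exposure to compound and label / Signal: fluorescence, ex 485 nm, em 525 nm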
PGC1a acetyl inh: lowers PGC1a acetylation signal in U2OS cells; AID 651687; 350,000 compounds, 0.17% hits; AlphaScreen anti-acetyl-lysine; with virally co-expressed GCN5 acetyltransferase; inhibition, % at 15.6 µM;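 active means every replicate shows inhibition of at least 40%; inconclusive means mean inhibition at least 40% but some replicate below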;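 further: 0% = neutral control wells and 100% = positive control wells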
EWS-Fli inh: EWS/Fli transcriptional activity inhibition; A673 NR0B1-luciferase reporter, viability-normalised; inhibition, % at 12.6 µM; 350,000 compounds, 0.67% hits; AID 651661;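 active means mean inhibition of at least 50% after viability correction, with every replicate also passing that limit; inconclusive means mean reaches 50% but only one of two replicates passes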;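 further: firefly luciferase signal divided by Alamar Blue viability fluorescence both relative to DMSO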
FGF22 binding: shifts melting point of recombinant human FGF22; recombinant FGF22 thermal shift, SYPRO orange fluorescence; percent of sucrose octasulfate shift, DMSO zero; activity (Tm shift, normalised), % at 9.99 µM; 340,000 compounds, 1.5% hits;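 active means mean Tm shift, scaled 0 neutral to 100 positive control, at about 1.3% or above, every replicate too, limit read from the data; inconclusive means no clear call, values can overlap the other calls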
Target sequence (Q9HCT0 whole entry, looked up): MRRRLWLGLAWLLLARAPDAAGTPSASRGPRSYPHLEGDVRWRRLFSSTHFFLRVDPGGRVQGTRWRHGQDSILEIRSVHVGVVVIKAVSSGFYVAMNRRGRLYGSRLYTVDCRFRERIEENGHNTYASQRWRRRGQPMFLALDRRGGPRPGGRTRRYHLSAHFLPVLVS
PAX8 inh HTS: PAX8 transcriptional activity inhibition; RMG-I TPO-luciferase reporter, SteadyGlo, 24 h; inhibition, % at 12.6 µM; 360,000 compounds, 1.2% hits;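 active means mean replicate inhibition at least 60% with every replicate also reaching 60%; inconclusive means only one of the two criteria is met; inactive means mean below 60% and not all replicates reaching 60%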;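 further: luciferase light reporting Pax8 driven TPO promoter activity; plate controls were median of neutral control wells for no effect and mitoxantrone controls for full effect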
An asterisk follows results filed as active; ? = inconclusive; · = no result given; [ ] = remark or other dose.

SMILES | Env fusion inh | FN deposition inh | PGC1a acetyl inh | EWS-Fli inh | FGF22 binding | PAX8 inh HTS
CCCCCCN(C(=O)CCCCCN1C(=O)NC(c2ccc(-c3ccccc3)cc2)C(C(=O)OCc2ccccc2)=C1C)C(C(=O)NCCCC)c1ccccn1 (centres undefined) | 27.3 | 8.4 | · | 7.4 | 0.0 | 79.6*
O=C(NCC[C@H]1CC[C@@H](NC(=O)C2CC2)[C@@H](CO)O1)c1ccc(F)cc1 | -7.5[16.7 µM] | · | -11.2 | 0.8 | 0.4 | ·
O=C(CSc1nnc(NC(=O)c2ccc(S(=O)(=O)N3CCOCC3)cc2)s1)Nc1ccccc1C(F)(F)F | · | -1.9 | -0.5 | 0.8 | -0.2 | 69.1*
CCOc1cc(CO)cc(Br)c1OCC(=O)Nc1ccccc1C | 18.2 | 16.5 | · | 3.5 | 42.9* | 8.2
C[C@@H]1CCCCO[C@@H](CN(C)Cc2ccc3c(c2)OCO3)[C@@H](C)CN([C@@H](C)CO)C(=O)c2cc(NC(=O)CCCN(C)C)ccc2O1 | -16.0[16.7 µM] | · | 6.6 | -1.9 | 0.0 | 7.0
COc1ccc(CCNC(=S)NCCc2c[nH]c3ccccc23)cc1 | -4.4 | -7.6 | · | 35.4 | 1.4* | 11.3
CC1CC(NS(=O)(=O)c2cc3c4c(c2)CCN4C(=O)CC3)CC(C)(C)C1 (centres undefined) | 60.8* | 1.4 | · | 6.2 | -0.5 | 4.3
COC(=O)[C@@]1(Cc2ccc(F)cc2)[C@H]2c3cc(C(=O)N(C)C)n(CCO)c3C[C@H]2CN1C(=O)c1ccccc1 | 80.3* | · | · | -1.8 | -0.2 | -1.9
Cc1ccc(S(=O)(=O)N[C@H]2CC[C@H](CCn3cc(-c4cccc(F)c4)nn3)O[C@H]2CO)cc1 | -9.6[16.7 µM] | -0.2 | 4.5 | -2.6 | 0.0 | -20.8
O=C(CSc1nc2ccccc2c(=O)n1-c1ccccc1)NCc1ccc2c(c1)OCO2 | 80.2* | 4.5 | -11.4 | · | · | ·
Cc1noc(C)c1COc1ccccc1C(=O)N1CCN(c2cccc(C(F)(F)F)c2)CC1 | · | 13.3 | -5.0 | 64.1* | -0.1 | 22.0
CC(C)CC#Cc1ccc2c(c1)O[C@@H](CN(C)Cc1ccccn1)[C@H](C)CN([C@H](C)CO)S2(=O)=O | 91.3*[16.7 µM] | 2.5 | 4.0 | 31.8 | -0.3 | 72.0*
O=C(CCc1nc(-c2ccccc2F)no1)Nc1cccnc1 | 58.9* | · | · | · | 0.2 | -11.4
Fc1cc(Br)ccc1NC(=S)NCCc1ccccc1 | · | · | · | -19.2 | 1.8* | ·
COc1ccc(C(=O)N2CCC(NC(=O)C(Cc3ccccc3OC)NC(C)=O)CC2)cc1 (centres undefined) | 2.0 | -4.2 | · | -5.7 | -0.3 | -7.9
COc1ccc(NC(=O)CSc2nncs2)cc1S(N)(=O)=O | -4.1 | 2.6 | 10.3 | -10.5 | -0.1 | 6.1
CCN(CC)CCNc1cc(C)nc2c1C(=O)C(=O)C=C2N1CCCCC1 | 2.8 | 12.8 | 30.8 | -17.2 | -0.4 | 73.1*
C[C@H](CO)N1C[C@H](C)[C@@H](CN(C)Cc2ccc(C(=O)O)cc2)Oc2ccc(NS(C)(=O)=O)cc2CC1=O | -35.9[16.7 µM] | · | 1.7 | -11.1 | 0.2 | -17.3
CC1CCCCC12NC(=O)N(CC(=O)Nc1nccs1)C2=O (centres undefined) | · | -11.5 | 1.8 | 4.6 | 43.1* | 9.3
CCOc1ccccc1NC(=O)c1nc(S(=O)(=O)Cc2ccccc2)ncc1Cl | -4.0 | 3.0 | -6.3 | ? | 0.0 | 133.6*
CO/N=C/C(=N\Nc1ccc(OC)cc1)C(=O)c1ccc(F)cc1 | 3.8 | -5.5 | -1.5 | 3.1 | 0.6 | 11.0
COc1ccc(CN(Cc2cccn2C)S(=O)(=O)c2ccccc2)cc1 | 19.5 | -7.0 | 74.3* | -8.5 | -0.1 | -6.2
CCCN1[C@@H]2c3ccc(-c4ccccc4F)c(=O)n3C[C@H]1[C@H](CO)[C@H]2C(=O)NCC | · | · | -15.1 | 4.4 | 0.4 | 3.1
Clc1ccc(CN(CC2CCCO2)C(c2cccs2)c2nnnn2C2CCCC2)cc1 (centres undefined) | 116.9* | 7.7 | -14.1 | · | · | 40.4
O=C(Nc1cccc(F)c1)N[C@@H]1CC[C@@H](CCNS(=O)(=O)c2cccc(Cl)c2)O[C@@H]1CO | 4.3[16.7 µM] | · | -9.4 | -1.3 | 1.1 | 106.5*
SMILES | Env fusion inh | FN deposition inh | PGC1a acetyl inh | EWS-Fli inh | FGF22 binding | PAX8 inh HTS
COc1cc(/C=C2/CCc3ccccc3C2=O)cc(OC)c1OC | 29.7 | 9.0 | 18.1 | · | · | ·
C/C(=N\NC(=O)c1ccccc1)c1ccc(N2CCCCC2)cc1 | · | 3.8 | -1.4 | -109.8 | 0.1 | 21.1
C[C@H]1CN([C@@H](C)CO)C(=O)c2c(c3ccccc3n2C)-c2ccccc2CO[C@H]1CN(C)C(=O)Cc1ccccc1 | 56.9*[16.7 µM] | 1.7 | -21.8 | 1.7 | 0.0 | 11.0
CCCCCCCCCn1c2c(c(=N)c3c1CCC3)CCCC2 | · | · | 32.9 | · | · | ·
COC(=O)c1ccc2nc(Nc3nc4c(F)cc(F)cc4s3)sc2c1 | 39.6 | 1.5 | · | 48.1 | 0.1 | ·
C[C@H](CO)N1C[C@H](C)[C@@H](CN(C)C(=O)Nc2ccccc2)Oc2ccc(NC(=O)NC3CCCCC3)cc2CC1=O | -5.8[16.7 µM] | · | -2.2 | -0.8 | -0.2 | -24.1
C=CCOc1ccc2c(CC)cc(=O)oc2c1C | -37.7 | -2.7 | 5.3 | 9.1 | 0.1 | -3.7
COCCNC(=O)/C(C#N)=C/c1ccc2c(c1)OCO2 | -9.5 | 5.3 | 4.9 | -10.1 | 43.6* | -10.2
COc1cc(/C=C2\CC/C(=C\c3cc(OC)c(O)c(OC)c3)C2=O)cc(OC)c1O | 76.7* | 1.4 | · | 28.1 | 0.1 | 87.7*
COCCN=c1scc(C)n1/N=C/C1CC2C=CC1C2 (centres undefined) | 63.1* | 5.8 | · | 0.7 | 0.0 | -12.2
CC(C)NC(=O)N(C)C[C@@H]1OCCCC[C@H](C)Oc2ccc(NS(=O)(=O)c3ccccc3)cc2C(=O)N([C@@H](C)CO)C[C@@H]1C | -40.3[16.7 µM] | · | -3.6 | 5.1 | -0.1 | 18.0
CC(C)CNC(=O)N1c2ccccc2Sc2ccccc21 | 11.1 | 5.9 | · | 8.4 | -0.1 | 12.9
COc1cccc(-c2cnc3c(c2)C(=O)N([C@@H](C)CO)C[C@@H](C)[C@@H](CN(C)Cc2ccc(F)cc2)O3)c1 | 30.9[16.7 µM] | · | -0.1 | 0.9 | -0.1 | ·
